Experimental data reported in ChEMBL document CHEMBL3232847, “Discovery of 6-phenylpyrimido[4,5-b][1,4]oxazines as potent and selective acyl CoA:diacylglycerol acyltransferase 1 (DGAT1) inhibitors with in vivo efficacy in rodents” (J Med Chem, 2014).
pIC50: −log10 of the molar value. Values belong to the compound of their own block, whether it stands above or below them.

Assays:
[1] = molecular target: T1, Diacylglycerol O-acyltransferase 1 (Homo sapiens, UniProt O75907); test: Inhibition of human liver flag-tagged DGAT1 expressed in baculovirus infected insect cells after 2 hrs by SPA
T1 sequence (O75907 whole entry): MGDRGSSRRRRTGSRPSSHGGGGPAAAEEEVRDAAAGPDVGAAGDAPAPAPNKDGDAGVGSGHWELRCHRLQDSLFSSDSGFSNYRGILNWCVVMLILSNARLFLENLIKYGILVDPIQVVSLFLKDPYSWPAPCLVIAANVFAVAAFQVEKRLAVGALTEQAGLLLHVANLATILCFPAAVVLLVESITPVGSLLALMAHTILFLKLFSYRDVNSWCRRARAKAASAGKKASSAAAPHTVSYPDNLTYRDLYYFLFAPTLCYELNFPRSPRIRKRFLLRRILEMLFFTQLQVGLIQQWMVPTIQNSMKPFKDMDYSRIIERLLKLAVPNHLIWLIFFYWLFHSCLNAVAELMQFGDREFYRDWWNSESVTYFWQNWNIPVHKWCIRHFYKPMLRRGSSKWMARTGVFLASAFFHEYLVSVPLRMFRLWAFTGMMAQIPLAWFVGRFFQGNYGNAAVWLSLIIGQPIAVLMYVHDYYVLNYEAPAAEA

Cytochrome P450 3A4 = Cytochrome P450 3A4 (Homo sapiens, UniProt P08684); test: Inhibition of CYP3A4 (unknown origin) at 10 uM; format: ADME
Cynomolgus monkey [2] = test: Toxicity in cynomolgus monkey assessed as QTc interval prolongation at 1 mg/kg/day, po by 28-day multiple-dose toxicity study relative to control; format: organism-based, Macaca fascicularis; parameters: route oral; conditions: in vivo
How it was run: (§1)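 Cynomolgus monkeys were dosed po at 1, 10 and 100 mg kg−1 day−1 for 28 days. Plasma ALT and AST were measured and QTc intervals were recorded, with eight monkeys in the 100 mg/kg group.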

Cytochrome P450 1A2 = molecular target: T2, Cytochrome P450 1A2 (Homo sapiens, UniProt P05177); test: Inhibition of CYP1A2 (unknown origin) at 10 uM; format: ADME
T2 sequence (P05177 whole entry): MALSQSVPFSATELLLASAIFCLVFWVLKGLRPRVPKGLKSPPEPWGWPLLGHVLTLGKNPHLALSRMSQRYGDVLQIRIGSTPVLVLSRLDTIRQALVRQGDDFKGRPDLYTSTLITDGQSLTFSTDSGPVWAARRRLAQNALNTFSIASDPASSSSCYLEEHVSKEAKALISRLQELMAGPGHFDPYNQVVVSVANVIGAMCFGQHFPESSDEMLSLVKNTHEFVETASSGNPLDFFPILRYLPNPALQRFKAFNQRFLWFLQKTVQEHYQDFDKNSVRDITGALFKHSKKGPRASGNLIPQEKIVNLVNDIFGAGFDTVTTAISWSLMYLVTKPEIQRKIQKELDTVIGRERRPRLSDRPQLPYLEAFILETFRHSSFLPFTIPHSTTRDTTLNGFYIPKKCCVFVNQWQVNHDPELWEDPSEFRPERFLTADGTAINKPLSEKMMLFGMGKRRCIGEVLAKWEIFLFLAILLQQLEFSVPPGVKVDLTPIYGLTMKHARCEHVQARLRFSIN

Cytochrome P450 2D6 = Cytochrome P450 2D6 (Homo sapiens, UniProt P10635); test: Inhibition of CYP2D6 (unknown origin) at 10 uM; format: ADME
Salmonella typhimurium = test: Genotoxicity in Salmonella typhimurium; format: toxicity, organism-based; conditions: salmonella enterica subsp. enterica serovar typhimurium
Cynomolgus monkey [3] = test: Toxicity in cynomolgus monkey assessed as QTc interval prolongation at 10 mg/kg/day, po by 28-day multiple-dose toxicity study relative to control; format: organism-based, Macaca fascicularis; parameters: route oral; conditions: in vivo; how it was run: as §1
Rattus norvegicus [4] = test: Toxicity in Sprague-Dawley rat assessed as sebaceous gland atrophy at 100 to 500 mg/kg, po by 28-day multiple-dose toxicity study; format: organism-based; parameters: dose 100-500 mg/kg, route oral; conditions: in vivo
How it was run: (§2)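 Sprague−Dawley rats were dosed po at 100 and 500 mg kg−1 day−1 for 28 days. Clinical pathology was assessed for treatment-related changes, including sebaceous gland atrophy.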

Cytochrome P450 2C9 = Cytochrome P450 2C9 (Homo sapiens, UniProt P11712); test: Inhibition of CYP2C9 (unknown origin) at 10 uM; format: ADME
Rattus norvegicus [5] = test: Toxicity in Sprague-Dawley rat assessed as clinical pathology parameters at 100 to 500 mg/kg, po by 28-day multiple-dose toxicity study; format: organism-based; parameters: dose 100-500 mg/kg, route oral; conditions: in vivo; how it was run: as §2
[6] = test system: CHL (Chinese hamster lung cells); test: Toxicity in CHL cells assessed as chromosomal aberration
[7] = Clearance in Sprague-Dawley rat at 1 mg/kg, iv; format: ADME, organism-based; parameters: dose 1 mg/kg, route intravenous; conditions: in vivo
Rattus norvegicus [8] = test: Toxicity in Sprague-Dawley rat assessed as elevation of plasma ALT level at 50 mg/kg, iv administered as single dose; format: organism-based; parameters: dose 50 mg/kg, route intravenous; conditions: in vivo
Rattus norvegicus [9] = test: Toxicity in Sprague-Dawley rat assessed as elevation of plasma AST level at 50 mg/kg, iv administered as single dose; format: organism-based; parameters: dose 50 mg/kg, route intravenous; conditions: in vivo

Cytochrome P450 3A4, sequence (P08684 whole entry): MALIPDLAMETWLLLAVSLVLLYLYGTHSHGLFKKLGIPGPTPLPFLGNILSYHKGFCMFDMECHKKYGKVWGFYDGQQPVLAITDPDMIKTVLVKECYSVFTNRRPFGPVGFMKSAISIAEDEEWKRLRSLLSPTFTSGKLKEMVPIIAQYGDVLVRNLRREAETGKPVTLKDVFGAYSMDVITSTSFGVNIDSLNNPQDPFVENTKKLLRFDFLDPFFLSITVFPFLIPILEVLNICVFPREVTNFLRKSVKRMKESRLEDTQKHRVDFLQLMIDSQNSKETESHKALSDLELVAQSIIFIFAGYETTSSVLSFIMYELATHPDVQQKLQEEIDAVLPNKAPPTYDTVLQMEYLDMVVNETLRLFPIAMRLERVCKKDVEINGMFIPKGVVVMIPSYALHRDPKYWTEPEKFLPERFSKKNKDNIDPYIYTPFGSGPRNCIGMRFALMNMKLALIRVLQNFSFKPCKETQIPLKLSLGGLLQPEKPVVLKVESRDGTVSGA
Cytochrome P450 2C9, sequence (P11712 whole entry): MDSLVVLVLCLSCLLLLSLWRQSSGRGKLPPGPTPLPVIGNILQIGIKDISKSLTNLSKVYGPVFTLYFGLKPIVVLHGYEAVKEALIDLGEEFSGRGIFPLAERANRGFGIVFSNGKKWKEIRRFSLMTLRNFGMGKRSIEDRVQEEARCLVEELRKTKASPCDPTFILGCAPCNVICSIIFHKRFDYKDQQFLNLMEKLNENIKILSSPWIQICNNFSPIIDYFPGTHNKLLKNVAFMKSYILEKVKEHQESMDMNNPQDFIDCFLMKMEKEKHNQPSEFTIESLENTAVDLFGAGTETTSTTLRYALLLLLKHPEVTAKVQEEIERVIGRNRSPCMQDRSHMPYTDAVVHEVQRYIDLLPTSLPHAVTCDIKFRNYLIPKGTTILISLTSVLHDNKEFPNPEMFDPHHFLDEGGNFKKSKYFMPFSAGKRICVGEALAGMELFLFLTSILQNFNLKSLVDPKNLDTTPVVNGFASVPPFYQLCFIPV
Cytochrome P450 2D6, sequence (P10635 whole entry): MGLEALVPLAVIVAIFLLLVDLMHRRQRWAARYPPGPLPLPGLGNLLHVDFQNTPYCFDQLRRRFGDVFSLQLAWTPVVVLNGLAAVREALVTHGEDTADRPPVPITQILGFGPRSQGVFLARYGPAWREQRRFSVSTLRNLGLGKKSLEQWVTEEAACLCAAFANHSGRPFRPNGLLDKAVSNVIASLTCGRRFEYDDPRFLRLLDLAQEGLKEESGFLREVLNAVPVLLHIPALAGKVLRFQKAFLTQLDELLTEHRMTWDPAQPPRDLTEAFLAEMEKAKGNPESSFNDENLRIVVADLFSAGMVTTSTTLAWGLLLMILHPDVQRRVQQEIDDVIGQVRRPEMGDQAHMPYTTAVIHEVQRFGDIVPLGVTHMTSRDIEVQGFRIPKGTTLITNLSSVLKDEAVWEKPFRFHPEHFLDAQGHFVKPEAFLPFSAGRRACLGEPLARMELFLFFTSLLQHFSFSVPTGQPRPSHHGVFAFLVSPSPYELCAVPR

Structure (SMILES): Cc1nc(N)c2c(n1)OC(C)(C)C(c1ccc([C@H]3CC[C@H](CC(=O)O)CC3)cc1)=N2
- inhibition (INH) (Cytochrome P450 3A4): Not Active
- Activity (Cynomolgus monkey [2]): Non-toxic
- inhibition (INH) (Cytochrome P450 1A2): Not Active
- inhibition (INH) (Cytochrome P450 2D6): Not Active
- Activity (Salmonella typhimurium): Non-toxic
- Activity (Cynomolgus monkey [3]): Non-toxic
- Activity (Rattus norvegicus [4]): Toxic
- inhibition (INH) (Cytochrome P450 2C9): Not Active
- Activity (Rattus norvegicus [5]): Non-toxic
- Activity [6]: Toxic
- clearance [7]: 3.5 mL/min/kg

Structure (SMILES): CC1(C)Oc2ncnc(N)c2C=C1c1ccc([C@H]2CC[C@H](CC(=O)O)CC2)cc1
- clearance [7]: 23.3 mL/min/kg

Structure (SMILES): CC1(C)Oc2nc(C(F)(F)F)nc(N)c2N=C1c1ccc([C@H]2CC[C@H](CC(=O)O)CC2)cc1
- clearance [7]: 1.33 mL/min/kg

Structure (SMILES): CC1(C)Oc2ncnc(N)c2C=C1c1ccc2c(c1)CC[C@]21CC[C@@H](CC(=O)O)CC1
- clearance [7]: 21.7 mL/min/kg

Structure (SMILES): CC1(C)Oc2nc(O)nc(N)c2N=C1c1ccc([C@H]2CC[C@H](CC(=O)O)CC2)cc1
- Activity (Rattus norvegicus [8]): Toxic
- Activity (Rattus norvegicus [9]): Toxic

The next lines start with the values.

- pIC50 [1]: < 5.00
Structure (SMILES): Nc1cccc2c1N=C(c1ccc(Br)cc1)CO2

- pIC50 [1]: < 5.00
Structure (SMILES): Nc1nc(N)c2c(n1)OCC(c1ccc(Br)cc1)=N2

- pIC50 [1]: < 5.00
Structure (SMILES): CN(C)c1nc(N)c2c(n1)OCC(c1ccc(Br)cc1)=N2

- pIC50 [1]: < 5.00
Structure (SMILES): CN(C)c1ncnc2c1N=C(c1ccc(Br)cc1)CO2

- pIC50 [1]: < 5.00
Structure (SMILES): CNc1ncnc2c1N=C(c1ccc(Br)cc1)CO2

- pIC50 [1]: < 5.00
Structure (SMILES): Nc1nc(O)nc2c1N=C(c1ccc(Br)cc1)CO2
